In ChEMBL document CHEMBL1777723, “Design, synthesis, and evaluation of bromo-retrochalcone derivatives as protein tyrosine phosphatase 1B inhibitors” (Bioorg Med Chem Lett, 2011):
pIC50: −log10 of the molar value.

Legend:
[1] = molecular target: T1, Tyrosine-protein phosphatase non-receptor type 1 (Homo sapiens) (UniProt P18031); experiment: (§1) Inhibition of recombinant human PTP1B using p-nitrophenyl phosphate as substrate after 30 mins
T1 sequence (whole entry): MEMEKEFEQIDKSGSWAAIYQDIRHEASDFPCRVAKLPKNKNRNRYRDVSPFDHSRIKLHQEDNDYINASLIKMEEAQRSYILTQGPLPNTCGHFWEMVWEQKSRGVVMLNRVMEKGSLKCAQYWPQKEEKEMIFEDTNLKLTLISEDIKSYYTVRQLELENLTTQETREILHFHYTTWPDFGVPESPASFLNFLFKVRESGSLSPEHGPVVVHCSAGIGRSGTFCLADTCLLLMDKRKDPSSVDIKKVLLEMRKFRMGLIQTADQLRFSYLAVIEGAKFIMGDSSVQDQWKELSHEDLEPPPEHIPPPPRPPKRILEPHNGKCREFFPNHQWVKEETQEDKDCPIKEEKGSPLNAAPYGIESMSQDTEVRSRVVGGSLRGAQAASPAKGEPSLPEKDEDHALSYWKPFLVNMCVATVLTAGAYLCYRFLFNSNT
Method in brief: (§2)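 Reaction buffer: 10 citrate pH […], 0.1 M NaCl, 1 mM EDTA, 1 mM dithiothreitol. Enzyme and sample were added with 50 of 4 mM pNPP substrate stock, incubated 30 min at 37 °C, then quenched with 10 N NaOH.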

[2] = molecular target: T2, Tyrosine-protein phosphatase non-receptor type 1 (Homo sapiens, UniProt P18031); experiment: as §1; method in brief: as §2
T2 sequence (P18031 whole entry): T1 sequence (whole entry)

Compound | inhibition [1] | pIC50 [2]
C=C(C)C(C)c1cc(C(=O)/C=C/c2cc(Br)c(O)cc2OC)ccc1OC (stereo unspecified) | Dose-dependent effect | 5.72
COc1cc(O)c(Br)cc1/C=C/C(=O)c1ccc(N2CCCCC2)cc1 | Dose-dependent effect | 5.59
C=C(C)C(C)c1cc(C(=O)/C=C/c2cc(Br)c(O)cc2O)ccc1OC (stereo unspecified) | Dose-dependent effect | 5.59
COc1cc(O)c(Br)cc1/C=C/C(=O)c1cccc(NS(C)(=O)=O)c1 | Dose-dependent effect | 4.95
COc1cc(O)c(Br)cc1/C=C/C(=O)c1ccc(O)c(CC=C(C)C)c1 | Dose-dependent effect | 5.36
COc1cc(O)c(Br)cc1/C=C/C(=O)c1ccc(OC(=O)c2ccc(C(C)(C)C)cc2)cc1 | Dose-dependent effect | 5.62
COc1cc(O)c(Br)cc1/C=C/C(=O)c1cc2c(cc1N(C)C)OCO2 | Dose-dependent effect | 5.20
COc1cc(O)c(Br)cc1/C=C/C(=O)c1cccc(N2CCCCC2)c1 | Dose-dependent effect | 5.31
COc1cc(O)c(Br)cc1/C=C/C(=O)c1ccc(N2CCOCC2)cc1 | Dose-dependent effect | 5.10
COc1cc(O)c(Br)cc1/C=C/C(=O)c1ccccc1N(C)C | Dose-dependent effect | 4.86
COc1cc(O)c(Br)cc1/C=C/C(=O)c1ccc(OS(=O)(=O)c2ccc(C)cc2)cc1 | Dose-dependent effect | 5.57
C=C(C)C(C)c1cc(C(=O)/C=C/c2cc(Br)c(OC3CCCCO3)cc2OC)ccc1O (stereo unspecified) | Dose-dependent effect | 4.99
C=CCc1cc(C(=O)/C=C/c2cc(Br)c(O)cc2OC)ccc1OC | Dose-dependent effect | 5.28
C=C(C)C(C)c1cc(C(=O)/C=C/c2cc(Br)c(O)cc2OC)ccc1O (stereo unspecified) | Dose-dependent effect | 5.16
C=CCN(CC=C)c1ccc(C(=O)/C=C/c2cc(Br)c(O)cc2OC)cc1 | Dose-dependent effect | 5.47
COc1cc(O)c(Br)cc1/C=C/C(=O)c1ccc(OC(=O)c2ccccc2)cc1 | Dose-dependent effect | 5.31
C=C(C)C(C)c1cc(C(=O)/C=C/c2cc(Br)c(O)cc2OC)ccc1OCC=C(C)C (stereo unspecified) | Dose-dependent effect | 5.15
COc1cc(O)c(Br)cc1/C=C/C(=O)c1ccc(NC(=O)c2ccc(C(C)(C)C)cc2)cc1 | Dose-dependent effect | 5.47
COc1cc(O)c(Br)cc1/C=C/C(=O)c1ccc(OC(=O)c2ccc(Br)cc2)cc1 | Dose-dependent effect | 5.64
COc1cc(O)c(Br)cc1/C=C/C(=O)c1ccccc1N1CCCCC1 | Dose-dependent effect | 5.17
COc1cc(O)c(Br)cc1/C=C/C(=O)c1ccc(OCc2ccccc2)cc1 | Dose-dependent effect | 5.54
CCOC(=O)CCCOc1ccc(C(=O)/C=C/c2cc(Br)c(O)cc2OC)cc1 | Dose-dependent effect | 4.97
C=CCN(CC=C)c1cccc(C(=O)/C=C/c2cc(Br)c(O)cc2OC)c1 | Dose-dependent effect | 5.35
C=C(C)C(C)c1cc(C(=O)/C=C/c2cc(Br)c(OC3CCCCO3)cc2O)ccc1OC (stereo unspecified) | Dose-dependent effect | 5.54
C=CCN(CC=C)c1ccccc1C(=O)/C=C/c1cc(Br)c(O)cc1OC | Dose-dependent effect | 5.46
COc1cc(O)c(Br)cc1/C=C/C(=O)c1ccc(OC)c(CC=C(C)C)c1 | Dose-dependent effect | 5.54
COc1cc(O)c(Br)cc1/C=C/C(=O)c1cccc(N(C)C)c1 | Dose-dependent effect | 4.58

Further lines, results first:

inhibition [1] | pIC50 [2] | Compound
Dose-dependent effect | 4.74 | COc1cc(O)c(Br)cc1/C=C/C(=O)c1ccc(OS(C)(=O)=O)cc1
– | 4.68 | C=C(C)[C@H](C)c1cc(/C=C/C(=O)c2ccc(O)cc2)c(OC)cc1O [LICOCHALCONE E]
Dose-dependent effect | 5.38 | CCCCOc1ccc(C(=O)/C=C/c2cc(Br)c(O)cc2OC)cc1
– | < 4.52 | COc1cc(O)c(Br)cc1/C=C/C(=O)c1ccc(OCC(=O)O)cc1
– | < 4.52 | COc1cc(O)c(Br)cc1/C=C/C(=O)c1ccc(N(C)C)cc1
Dose-dependent effect | 5.17 | COc1cc(O)c(Br)cc1/C=C/C(=O)c1cccc(N)c1
Dose-dependent effect | 4.52 | COc1cc(O)c(Br)cc1/C=C/C(=O)c1ccc(OCCCC(=O)O)cc1
Dose-dependent effect | 5.00 | COc1ccc(C(=O)/C=C/c2cc(Br)c(O)cc2OC)cc1
Dose-dependent effect | 4.95 | COc1cccc(C(=O)/C=C/c2cc(Br)c(O)cc2OC)c1
Dose-dependent effect | 5.22 | COc1cc(O)c(Br)cc1/C=C/C(=O)c1ccc(-n2cccn2)cc1
Dose-dependent effect | 5.15 | C=CCc1cc(C(=O)/C=C/c2cc(Br)c(O)cc2OC)ccc1O
Dose-dependent effect | 4.82 | CCOC(=O)COc1ccc(C(=O)/C=C/c2cc(Br)c(O)cc2OC)cc1
Dose-dependent effect | 5.21 | COc1cc(O)c(Br)cc1/C=C/C(=O)c1ccc(N)cc1
Dose-dependent effect | 5.46 | COc1cc(O)c(Br)cc1/C=C/C(=O)c1ccc(OCC=C(C)C)cc1
Dose-dependent effect | 4.86 | COc1cc(O)c(Br)cc1/C=C/C(=O)c1ccc(O)cc1
